Results: publication PMC3103189 (Journal of Medicinal Chemistry, 2011)
Marks after values point to notes of the source that are not given here.

Columns and labels:
[1] = tested on: E. coli clinical isolates (n = 20); test: MIC50/MIC90 analysis, clinical isolates; format: cell-based, Escherichia coli; details: n = 20 clinical isolates
[2] = tested on: S. aureus clinical isolates (n = 31); test: MIC50/MIC90 analysis, clinical isolates; format: cell-based, Staphylococcus aureus; details: n = 31 clinical isolates
[3] = for Clobs / Vzobs: Sprague−Dawley rats, 1 mg/kg IV and 10 mg/kg PO, sterile water
[4] = tested on: S. pneumoniae clinical isolates (n = 19); test: MIC50/MIC90 analysis, clinical isolates; format: cell-based, Streptococcus pneumoniae; details: n = 19 clinical isolates
[5] = tested on: H. influenzae clinical isolates (n = 11); test: MIC50/MIC90 analysis, clinical isolates; format: cell-based, Haemophilus influenzae; details: n = 11 clinical isolates
[6] = tested on: E. coli S30 extract system (coupled transcription/translation); format: biochemical; details: relative to tetracycline
[7] = tested on: panel of Gram-positive and Gram-negative bacteria; test: MIC, summary statements over the panel; format: cell-based; details: read-out: MICs for the tetracycline-susceptible strains
Outline: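 Broth microdilution MIC in liquid medium following CLSI methods. Medium was cation-adjusted Mueller Hinton broth, prepared fresh and held at 4 °C before testing, with defibrinated horse blood added as appropriate. Runs were accepted when comparator antibiotics fell within recommended quality-control ranges for the appropriate ATCC quality-control strains.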

[8] = cited from earlier work
[9] = tested on: S. aureus ATCC 13709 (Smith); test: Mouse septicemia model, IV efficacy; format: in vivo; details: IV 1 h postchallenge, survival after 48 h

SMILES | MIC range S. aureus [2] | Clobs [3] [mL/min/kg] | Vzobs [3] [L/kg] | MIC range H. influenzae [5] | other results
CN(C)[C@@H]1C(O)=C(C(N)=O)C(=O)[C@@]2(O)C(O)=C3C(=O)c4c(O)c(N)nc(Cl)c4C[C@H]3C[C@@H]12 [20j, 9-Amino-7-chloro-6-demethyl-6-deoxy-8-azatetracycline] | – | – | – | – | fold more potent than tetracycline in transcription/translation assay [6]: about 2 fold
CN(C)[C@@H]1C(O)=C(C(N)=O)C(=O)[C@@]2(O)C(O)=C3C(=O)c4c(O)cncc4C[C@H]3C[C@@H]12.Cl.Cl [20a, 6-Demethyl-6-deoxy-8-azatetracycline Dihydrochloride] | – | – | – | – | MIC [7]: 0.25 to 1 µg/mL
CN(C)[C@@H]1C(O)=C(C(N)=O)C(=O)[C@@]2(O)C(O)=C3C(=O)c4c(O)cccc4[C@@](C)(O)[C@H]3C[C@@H]12 [tetracycline] | – | – | – | – | oral bioavailability in humans [8]: 50−70%
CN(C)[C@@H]1C(O)=C(C(N)=O)C(=O)[C@@]2(O)C(O)=C3C(=O)c4c(O)c(N)nc(F)c4C[C@H]3C[C@@H]12.Cl.Cl [20k, 9-Amino-6-demethyl-6-deoxy-7-fluoro-8-azatetracycline Dihydrochloride] | – | – | – | – | fold more potent than tetracycline in transcription/translation assay [6]: about 2 fold

More lines, main results first:

MIC range S. aureus [2] | Clobs [3] [mL/min/kg] | Vzobs [3] [L/kg] | MIC range H. influenzae [5] | SMILES | other results
0.063−4 μg/mL | 3.37 | 1.256 | 0.25−2 μg/mL | CN(C)CC(C)(C)CNc1nc(Cl)c2c(c1O)C(=O)C1=C(O)[C@]3(O)C(=O)C(C(N)=O)=C(O)[C@@H](N(C)C)[C@@H]3C[C@@H]1C2.Cl [24l, 7-Chloro-6-demethyl-6-deoxy-9-[[3-(dimethylamino)-2,2-dimethylpropyl]amino]-8-azatetracycline Trihydrochloride] | MIC range E. coli [1]: 0.5−8 μg/mL; fold lower clearance than the other three compounds ([3]; Sprague-Dawley, rat, in vivo): 5 fold; MIC range S. pneumoniae [4]: ≤0.016−0.063 μg/mL
≤0.016−1 μg/mL | 15.5 | 6.119 | 0.25−1 μg/mL | CN(C)c1cc(NC(=O)CNC(C)(C)C)c(O)c2c1C[C@H]1C[C@H]3[C@H](N(C)C)C(O)=C(C(N)=O)C(=O)[C@@]3(O)C(O)=C1C2=O [tigecycline, reference compound] | MIC range E. coli [1]: 0.125−2 μg/mL
≤0.016−32 μg/mL | 15.3 | 4.177 | 0.063−4 μg/mL | CN(C)c1ncc(O)c2c1C[C@H]1C[C@H]3[C@H](N(C)C)C(O)=C(C(N)=O)C(=O)[C@@]3(O)C(O)=C1C2=O.Cl.Cl [20f, 6-Demethyl-6-deoxy-7-(dimethylamino)-8-azatetracycline Dihydrochloride] | MIC range S. pneumoniae [4]: ≤0.016−8 μg/mL; S. aureus PD50 [9]: <0.30 ^b mg/kg
